Measured values collected from several papers.
Protocols differ between the studies behind these lines.

Structure (SMILES) | test | system | conditions | solubility
Cl.c1ccc(Cn2c(N3CCNCC3)nc3cc(-c4ccccc4)ccc32)cc1 | shake flask | aqueous buffer | 20 h, pH 6.5, 25 °C | 25 µM
OCCOc1cccc2c(NCc3ccccc3)nc(N3CCOc4ccccc43)nc12 |  | aqueous buffer | pH 7.4 | 0.43 µg/mL
CC(=O)N[C@@H](CC(N)=O)C(=O)N[C@@H](CCCNC(=N)N)C(=O)N[C@@H](CC(C)C)C(=O)N[C@H]1CSSC[C@@H](C(=O)N[C@H](C(N)=O)[C@@H](C)O)NC(=O)[C@H](CCCNC(=N)N)NC(=O)[C@H](Cc2c[nH]cn2)NC(=O)[C@H](C)NC(=O)CNC(=O)[C@H](Cc2c[nH]c3ccccc23)NC(=O)[C@H](CC(=O)O)NC(=O)[C@H](CCC(N)=O)NC(=O)[C@H](Cc2c[nH]c3ccccc23)NC(=O)[C@H](C(C)C)NC1=O |  | PBS | pH 7.4 | 1050 µg/mL
NCCCNc1nc2cc(Br)ccc2n1Cc1ccccc1 | shake flask | aqueous buffer | 20 h, pH 6.5, 25 °C | 100 µM
Fc1ccc(-c2nc3c(C4CCNCC4)nccc3[nH]2)cc1F | shake flask | aqueous buffer | pH 6.5 | > 200 µM
CS(=O)(=O)N1CCN(Cc2cc3nc(-c4cccc5[nH]ncc45)nc(N4CCOCC4)c3s2)CC1 |  | FaSSIF |  | 1 µg/mL
CCOC(=O)c1ccc(O)cc1 |  | PBS | pH 7.4 | 1210 µg/mL
COc1cccc(OC)c1-c1cc(C(=O)N[C@@H](CC(C)C)C(=O)O)nn1-c1ccnc2cc(Cl)ccc12 |  | aqueous buffer | pH 6.2 | > 155 µg/mL
O=C(O)c1ccccc1O |  | PBS | pH 7.4 | 7700 µg/mL
Cc1ccc(F)cc1Nc1nc(NCc2ccccc2)c2ccccc2n1 |  | aqueous buffer | pH 6.2 | 0.07 µg/mL
Cc1n(Cc2ccc3ccccc3n2)c2ccccc2[n+]1Cc1ccc2ccccc2n1.[Cl-] |  | water |  | > 500 µg/mL
O=C(O)Cc1ccccc1Nc1c(Cl)cccc1Cl |  | PBS | pH 7.4 | 199 µM
COc1ccccc1C(=O)Nc1cccc(NC(=O)c2cccc(C)c2)c1 |  | aqueous buffer | pH 7.4 | 0.47 µM
CC(C)C[C@H](NC(=O)[C@H](Cc1ccccc1)NC(=O)c1cnccn1)B(O)O | nephelometry | aqueous buffer | pH 6.8 | 50 µM
CCOc1ccc2cc(-c3nn(C(C)C)c(N)c3C(N)=O)ccc2n1 |  | PBS | pH 6.5, 25 °C | > 100 µM
Cc1cc(Nc2ccc(S(F)(F)(F)(F)F)cc2)n2nc(C(F)(F)F)nc2n1 | nephelometry | aqueous buffer | pH 6.5 | 30 to 60 µM
CCCCOC(=O)c1ccc(N)cc1 |  | PBS | pH 7.4 | 226 µg/mL
Cc1c(F)cccc1Nc1nc(NCc2ccccc2)c2ccccc2n1 |  | aqueous buffer | pH 7.4 | < 0.01 µg/mL
COCCc1nc2nc(C)cc(Nc3ccc(C(F)(F)F)cc3)n2n1 | nephelometry | aqueous buffer | pH 6.5 | 71 to 140 µM

Structure (SMILES) | test | system | conditions | solubility
CC(C)(C)n1nc(-c2cnc3cc(OC4CCC4)ccc3c2)c(C(N)=O)c1N |  | PBS | pH 6.5, 25 °C | 3.7 µM
COc1cc(C(=O)O)cc(OC)c1O |  | water | 72 h, 25 °C | 7400 µM
CN1CCN(C[C@H]2CCCN(c3nccc4[nH]c(-c5cc(F)cc(F)c5)nc34)C2)CC1 | shake flask | aqueous buffer | pH 6.5 | > 200 µM
Clc1cccc(Nc2nc(NCc3cccc(Br)c3)c3ccccc3n2)c1 |  | aqueous buffer | pH 5 | 0.1 µg/mL
COC(=O)C1=C(C)NC(C)=C(C(=O)OCCN(C)Cc2ccccc2)C1c1cccc([N+](=O)[O-])c1 (centres unmarked) |  | FaSSIF | 24 h, pH 7.4, 37 °C | 227 µg/mL
Cc1ccc(-c2ccccc2C(=O)Nc2c(C)cccc2C(=O)O)cc1 | shake flask | aqueous buffer | 24 h, pH 6.5, 25 °C | 175 µM
Nc1cccc(S(=O)(=O)N2CCN(S(=O)(=O)c3ccc4c(c3)OCCO4)CC2)c1 |  | aqueous buffer |  | 4.1 µg/mL
COc1ccc(C2CC(=O)c3c(O)cc(O)cc3O2)cc1O (centres unmarked) | shake flask | water | 24 h, 25 °C | 15.7 µg/mL
CSc1nc2nc(C)cc(Nc3ccc(C(F)(F)F)cc3)n2n1 | nephelometry | aqueous buffer | pH 6.5 | 19 to 38 µM
COC(=O)c1ccc2c(c1)nc(C1CCNCC1)n2Cc1ccccc1 | shake flask | aqueous buffer | 20 h, pH 6.5, 25 °C | 200 µM
O=C(Nc1cc(F)c(F)c(F)c1)c1ccc(F)c(S(=O)(=O)NCc2cccc(B(O)O)c2)c1 |  | aqueous buffer | pH 2 | 174 µg/mL
CSC[C@H]1O[C@@H](n2cnc3c(N)ncnc32)[C@H](O)[C@@H]1O |  | PBS |  | 110 µM
CC(=O)c1cccc(OCc2cc(C(=O)N(C)[C@@H](C)c3ccccn3)no2)c1 |  | PBS |  | 96 µM
NCC1CCN(c2nccc3[nH]c(-c4cccc(OC(F)(F)F)c4)nc23)CC1 | shake flask | aqueous buffer | pH 6.5 | > 200 µM
Cl.Clc1ccc2c(c1)nc(NCCNCc1ccccc1)n2Cc1ccccc1 | shake flask | aqueous buffer | 20 h, pH 6.5, 25 °C | 25 µM
COc1cccc(OC)c1-c1nc(C(=O)N[C@@H](CC(C)C)C(=O)O)cn1-c1cccc2ccccc12 |  | aqueous buffer | pH 7.4 | > 145 µg/mL
CCc1nc2nc(C)cc(Nc3ccc(Cl)cc3)n2n1 | nephelometry | aqueous buffer | pH 6.5 | 170 to 350 µM
CCn1c(-c2nc3ccc(C(=O)N4CCCC(N)C4)cc3n2C)cc2ccccc21 (centres unmarked) |  | aqueous buffer |  | 243 µM
[Br-].c1ccc(-c2n(Cc3ccc4ccccc4c3)cc[n+]2Cc2ccc3ccccc3c2)cc1 |  | water |  | < 500 µg/mL

Structure (SMILES) | test | system | conditions | solubility
CC(C)Oc1ccc2cc(-c3nn(C(C)(C)C)c(N)c3C(N)=O)cnc2c1 |  | PBS | pH 6.5, 25 °C | > 100 µM
COc1ccnc(CNC(=O)c2cn(Cc3ccc(Cn4ccccc4=O)cc3)nc2C(F)(F)F)c1F |  | FaSSIF | 4 h, pH 6.5 | 20 µg/mL
CN1CCN([C@H]2CC[C@H](Nc3nccc4[nH]c(-c5cc(F)cc(F)c5)nc34)CC2)CC1 | shake flask | aqueous buffer | pH 6.5 | > 200 µM
CNc1nc2ccccc2n2c(-c3cccc(OC)c3)cnc12 | HPLC | ethanol |  | 500 µg/mL
OCCOc1ccccc1 |  | PBS | 48 h, pH 7.4, 25 °C | 180000 µM
N=C(N)NCc1ccc(NC(=O)C23CC(C(=O)Nc4ccc(C5=CCN(C(=N)N)CC5)cc4)(C2)C3)cc1 | shake flask | aqueous buffer | pH 7.4 | 770 µg/mL
CCCn1nc(C(=O)N2CCCCC2)c2c1CCC(NCc1ccc(N3CCCCC3)cc1)C2 (centres unmarked) |  | PBS | 16 h, pH 7.4 | 463 µM
Cc1ccc(Nc2nc(NCc3ccccc3)c3ccccc3n2)cc1F |  | aqueous buffer | pH 5 | 0.13 µg/mL
O=C(c1ccccn1)N(Cc1cccs1)C1(C(=O)NC2CCCCC2)CCCCC1 |  | aqueous buffer | pH 6.2 | 6.6 µg/mL
CCOc1ccc2cc(-c3nn(C(C)C)c(N)c3C(N)=O)cnc2c1 |  | PBS | pH 6.5, 25 °C | 99 µM
CNC(=O)c1ccc(N(Cc2ccc(C3CCCCC3)cn2)C(=O)[C@H]2CCN2S(=O)(=O)c2c(F)c(F)c(F)c(F)c2F)cc1O |  | simulated intestinal fluid |  | 131 µg/mL
c1ccc(CNc2nc(N3CCOc4ccccc43)nc3ccccc23)cc1 |  | aqueous buffer | pH 7.4 | 0.48 µg/mL
CC#Cc1cncc(-c2ccc3c(c2)[C@@]2(N=C(C)C(N)=N2)[C@]2(CC[C@H](OC)CC2)C3)c1 |  | simulated gastric fluid | 25 °C, acidic | > 10000 µg/mL
O=C(NCCN1CCCC1)c1cc(-c2ccc(CN3CCOCC3)cc2)nc2ccc(F)cc12.O=C(O)C=CC(=O)O |  | simulated gastric fluid | pH 2, 37 °C, acidic | > 6490 µM
COc1ccc(Nc2nc(NCc3ccccc3)c3ccccc3n2)cc1F |  | aqueous buffer | pH 5 | 3.4 µg/mL
Cc1cc(Nc2cccc(Cl)c2)n2nc(C(C)(F)F)nc2n1 | nephelometry | aqueous buffer | pH 6.5 | 77 to 150 µM
c1ccc(CNc2nc(N3CCNc4ccccc43)nc3ccccc23)cc1 |  | aqueous buffer | pH 7.4 | 0.02 µg/mL
O=C(CCCCCCC(=O)Nc1ccccc1)NO |  | simulated gastric fluid | 48 h, pH 2, 25 °C, acidic | 160 µg/mL
